From ChEMBL document CHEMBL1153560, “In vitro activities of doripenem and six comparator drugs against 423 aerobic and anaerobic bacterial isolates from infected diabetic foot wounds” (2008)
Converted amounts (≈) assume the structure as drawn.

Assays:
Type in all cases: functional
Bacteroides fragilis [1] = assay: Antibacterial activity against Bacteroides fragilis isolated from patient with diabetic foot infection assessed as percent resistant isolates after 44 to 48 hrs by agar dilution method
Procedure, shortened: (§1)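 Agar dilution per CLSI M11-A7. Twofold drug dilutions made on the test day and added to molten agar. Replicator-applied inoculum of 10^5 CFU/spot. Drug-free control plates inoculated before and after each drug set. Incubation at 37°C for 44 to 48 h, anaerobic chamber. MIC taken as the lowest concentration giving no growth or a marked change in growth versus controls.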

[2] = test system: Peptostreptococcus anaerobius; assay: Antibacterial activity against Peptostreptococcus anaerobius isolated from patient with diabetic foot infection assessed as percent resistant isolates after 44 to 48 hrs by agar dilution method; procedure, shortened: as §1
[3] = test system: Porphyromonas asaccharolytica; assay: Antibacterial activity against Porphyromonas asaccharolyticus isolated from patient with diabetic foot infection after 44 to 48 hrs by agar dilution method
Procedure, shortened: (§2)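 CLSI M11-A7 agar dilution: serial twofold drug dilutions made on the test day and added to molten agar. Spots of 10^5 CFU were applied by replicator, with drug-free control plates inoculated before and after each set. Incubation was 44 to 48 h at 37°C in an anaerobic chamber. MIC was the lowest concentration giving no growth or a marked change in growth versus controls.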

Porphyromonas somerae [4] = assay: Antibacterial activity against Porphyromonas somerae isolated from patient with diabetic foot infection assessed as percent resistant isolates after 44 to 48 hrs by agar dilution method; procedure, shortened: as §1
Anaerococcus tetradius [5] = assay: Antibacterial activity against Anaerococcus tetradius isolated from patient with diabetic foot infection assessed as percent resistant isolates after 44 to 48 hrs by agar dilution method; procedure, shortened: as §1
Bacteroides ovatus [6] = assay: Antibacterial activity against Bacteroides ovatus isolated from patient with diabetic foot infection after 44 to 48 hrs by agar dilution method; procedure, shortened: as §2
[7] = test system: Porphyromonas asaccharolytica; assay: Antibacterial activity against Porphyromonas asaccharolyticus isolated from patient with diabetic foot infection assessed as percent resistant isolates after 44 to 48 hrs by agar dilution method; procedure, shortened: as §1
Phocaeicola vulgatus [8] = assay: Antibacterial activity against Bacteroides vulgatus isolated from patient with diabetic foot infection assessed as percent resistant isolates after 44 to 48 hrs by agar dilution method; procedure, shortened: as §1
[Clostridium] innocuum [9] = Antibacterial activity against Clostridium innocuum isolated from patient with diabetic foot infection assessed as percent resistant isolates after 44 to 48 hrs by agar dilution method; procedure, shortened: as §1
Clostridium perfringens = assay: Antibacterial activity against Clostridium perfringens isolated from patient with diabetic foot infection after 44 to 48 hrs by agar dilution method; procedure, shortened: as §1
[10] = test system: Clostridium malenominatum; assay: Antibacterial activity against Clostridium malenominatum isolated from patient with diabetic foot infection after 44 to 48 hrs by agar dilution method; procedure, shortened: as §2
[11] = test system: Enterocloster clostridioformis; assay: Antibacterial activity against Clostridium clostridioforme isolated from patient with diabetic foot infection assessed as percent resistant isolates after 44 to 48 hrs by agar dilution method; procedure, shortened: as §1
Bacteroides ovatus [12] = assay: Antibacterial activity against Bacteroides ovatus isolated from patient with diabetic foot infection assessed as percent resistant isolates after 44 to 48 hrs by agar dilution method; procedure, shortened: as §1
Finegoldia magna [13] = assay: Antibacterial activity against Finegoldia magna isolated from patient with diabetic foot infection after 44 to 48 hrs by agar dilution method; procedure, shortened: as §2
Phocaeicola vulgatus [14] = assay: Antibacterial activity against Bacteroides vulgatus isolated from patient with diabetic foot infection after 44 to 48 hrs by agar dilution method; procedure, shortened: as §2
Bacteroides uniformis [15] = assay: Antibacterial activity against Bacteroides uniformis isolated from patient with diabetic foot infection assessed as percent resistant isolates after 44 to 48 hrs by agar dilution method; procedure, shortened: as §1
Bacteroides fragilis [16] = assay: Antibacterial activity against Bacteroides fragilis isolated from patient with diabetic foot infection after 44 to 48 hrs by agar dilution method; procedure, shortened: as §2
Bacteroides uniformis [17] = assay: Antibacterial activity against Bacteroides uniformis isolated from patient with diabetic foot infection after 44 to 48 hrs by agar dilution method; procedure, shortened: as §2
Anaerococcus prevotii [18] = assay: Antibacterial activity against Anaerococcus prevotii isolated from patient with diabetic foot infection after 44 to 48 hrs by agar dilution method; procedure, shortened: as §2
Anaerococcus tetradius [19] = assay: Antibacterial activity against Anaerococcus tetradius isolated from patient with diabetic foot infection after 44 to 48 hrs by agar dilution method; procedure, shortened: as §2
[20] = test system: Peptoniphilus asaccharolyticus; assay: Antibacterial activity against Peptoniphilus asaccharolyticus isolated from patient with diabetic foot infection assessed as percent resistant isolates after 44 to 48 hrs by agar dilution method; procedure, shortened: as §1
[21] = test system: Clostridium malenominatum; assay: Antibacterial activity against Clostridium malenominatum isolated from patient with diabetic foot infection assessed as percent resistant isolates after 44 to 48 hrs by agar dilution method; procedure, shortened: as §1
Anaerococcus prevotii [22] = assay: Antibacterial activity against Anaerococcus prevotii isolated from patient with diabetic foot infection assessed as percent resistant isolates after 44 to 48 hrs by agar dilution method; procedure, shortened: as §1
[23] = test system: Bacteroides thetaiotaomicron; assay: Antibacterial activity against Bacteroides thetaiotaomicron isolated from patient with diabetic foot infection after 44 to 48 hrs by agar dilution method; procedure, shortened: as §2
Parabacteroides merdae = assay: Antibacterial activity against Parabacteroides merdae isolated from patient with diabetic foot infection after 44 to 48 hrs by agar dilution method; procedure, shortened: as §2
Prevotella bivia = assay: Antibacterial activity against Prevotella bivia isolated from patient with diabetic foot infection assessed as percent resistant isolates after 44 to 48 hrs by agar dilution method; procedure, shortened: as §1
[24] = test system: Parabacteroides distasonis; assay: Antibacterial activity against Parabacteroides distasonis isolated from patient with diabetic foot infection after 44 to 48 hrs by agar dilution method; procedure, shortened: as §2
Cutibacterium acnes = assay: Antibacterial activity against Propionibacterium acnes isolated from patient with diabetic foot infection after 44 to 48 hrs by agar dilution method; procedure, shortened: as §2
Finegoldia magna [25] = assay: Antibacterial activity against Finegoldia magna isolated from patient with diabetic foot infection assessed as percent resistant isolates after 44 to 48 hrs by agar dilution method; procedure, shortened: as §1
[26] = test system: Enterocloster clostridioformis; assay: Antibacterial activity against Clostridium clostridioforme isolated from patient with diabetic foot infection after 44 to 48 hrs by agar dilution method; procedure, shortened: as §2
[27] = test system: Peptostreptococcus anaerobius; assay: Antibacterial activity against Peptostreptococcus anaerobius isolated from patient with diabetic foot infection after 44 to 48 hrs by agar dilution method; procedure, shortened: as §2
[28] = test system: Bacteroides thetaiotaomicron; assay: Antibacterial activity against Bacteroides thetaiotaomicron isolated from patient with diabetic foot infection assessed as percent resistant isolates after 44 to 48 hrs by agar dilution method; procedure, shortened: as §1
Porphyromonas somerae [29] = assay: Antibacterial activity against Porphyromonas somerae isolated from patient with diabetic foot infection after 44 to 48 hrs by agar dilution method; procedure, shortened: as §2
Clostridium cadaveris = assay: Antibacterial activity against Clostridium cadaveris isolated from patient with diabetic foot infection after 44 to 48 hrs by agar dilution method; procedure, shortened: as §2
Parvimonas micra [30] = assay: Antibacterial activity against Peptostreptococcus micros isolated from patient with diabetic foot infection after 44 to 48 hrs by agar dilution method; procedure, shortened: as §2
Parvimonas micra [31] = assay: Antibacterial activity against Peptostreptococcus micros isolated from patient with diabetic foot infection assessed as percent resistant isolates after 44 to 48 hrs by agar dilution method; procedure, shortened: as §1
[Clostridium] innocuum [32] = Antibacterial activity against Clostridium innocuum isolated from patient with diabetic foot infection after 44 to 48 hrs by agar dilution method; procedure, shortened: as §2

## C[C@@H](O)[C@H]1C(=O)N2C(C(=O)O)=C(S[C@@H]3CN[C@H](C(=O)N(C)C)C3)[C@H](C)[C@H]12 [MEROPENEM]
Bacteroides fragilis [1]
  Activity: 0%
[2]
  Activity: 0%
[3]
  MIC50: ≤ 0.015 µg/mL
  MIC90: ≤ 0.015 µg/mL
Porphyromonas somerae [4]
  Activity: 0%
Anaerococcus tetradius [5]
  Activity: 0%
Bacteroides ovatus [6]
  MIC50: 0.25 µg/mL (≈ 0.652 µM)
  MIC90: 1 µg/mL (≈ 2.61 µM)
[7]
  Activity: 0%
Phocaeicola vulgatus [8]
  Activity: 0%
[Clostridium] innocuum [9]
  Activity: 0%
Clostridium perfringens
  MIC50: ≤ 0.015 µg/mL
  MIC90: ≤ 0.015 µg/mL
[10]
  MIC50: 0.06 µg/mL (≈ 0.156 µM)
  MIC90: 1 µg/mL (≈ 2.61 µM)
[11]
  Activity: 0%
Bacteroides ovatus [12]
  Activity: 0%
Finegoldia magna [13]
  MIC50: 0.06 µg/mL (≈ 0.156 µM)
  MIC90: 0.125 µg/mL (≈ 0.326 µM)
Phocaeicola vulgatus [14]
  MIC50: 0.25 µg/mL (≈ 0.652 µM)
  MIC90: 1 µg/mL (≈ 2.61 µM)
Bacteroides uniformis [15]
  Activity: 0%
Bacteroides fragilis [16]
  MIC50: 0.125 µg/mL (≈ 0.326 µM)
  MIC90: 0.25 µg/mL (≈ 0.652 µM)
Bacteroides uniformis [17]
  MIC50: 0.25 µg/mL (≈ 0.652 µM)
  MIC90: 1 µg/mL (≈ 2.61 µM)
Anaerococcus prevotii [18]
  MIC50: 0.03 µg/mL (≈ 0.0782 µM)
  MIC90: 0.125 µg/mL (≈ 0.326 µM)
Anaerococcus tetradius [19]
  MIC50: 0.03 µg/mL (≈ 0.0782 µM)
  MIC90: 0.125 µg/mL (≈ 0.326 µM)
[20]
  Activity: 0%
[21]
  Activity: 0%
Anaerococcus prevotii [22]
  Activity: 0%
[23]
  MIC50: 0.25 µg/mL (≈ 0.652 µM)
  MIC90: 1 µg/mL (≈ 2.61 µM)
Parabacteroides merdae
  MIC50: 0.25 µg/mL (≈ 0.652 µM)
  MIC90: 1 µg/mL (≈ 2.61 µM)
Prevotella bivia
  Activity: 0%
[24]
  MIC50: 0.25 µg/mL (≈ 0.652 µM)
  MIC90: 1 µg/mL (≈ 2.61 µM)
Cutibacterium acnes
  MIC50: 0.125 µg/mL (≈ 0.326 µM)
  MIC90: 0.25 µg/mL (≈ 0.652 µM)
Finegoldia magna [25]
  Activity: 0%
[26]
  MIC50: 0.06 µg/mL (≈ 0.156 µM)
  MIC90: 1 µg/mL (≈ 2.61 µM)
[27]
  MIC50: 0.125 µg/mL (≈ 0.326 µM)
  MIC90: 0.25 µg/mL (≈ 0.652 µM)
[28]
  Activity: 0%
Porphyromonas somerae [29]
  MIC50: ≤ 0.015 µg/mL
  MIC90: ≤ 0.015 µg/mL
Clostridium cadaveris
  MIC50: 0.06 µg/mL (≈ 0.156 µM)
  MIC90: 1 µg/mL (≈ 2.61 µM)
Parvimonas micra [30]
  MIC50: 0.125 µg/mL (≈ 0.326 µM)
  MIC90: 0.25 µg/mL (≈ 0.652 µM)
Parvimonas micra [31]
  Activity: 0%
[Clostridium] innocuum [32]
  MIC50: 0.06 µg/mL (≈ 0.156 µM)
  MIC90: 1 µg/mL (≈ 2.61 µM)

## Cc1ncc([N+](=O)[O-])n1CCO [METRONIDAZOLE]
Bacteroides fragilis [1]
  Activity: 0%
[2]
  Activity: 0%
[3]
  MIC50: 0.05 µg/mL (≈ 0.292 µM)
  MIC90: 0.25 µg/mL (≈ 1.46 µM)
Porphyromonas somerae [4]
  Activity: 0%
Anaerococcus tetradius [5]
  Activity: 0%
Bacteroides ovatus [6]
  MIC50: 0.5 µg/mL (≈ 2.92 µM)
  MIC90: 1 µg/mL (≈ 5.84 µM)
[7]
  Activity: 0%
Phocaeicola vulgatus [8]
  Activity: 0%
[Clostridium] innocuum [9]
  Activity: 0%
Clostridium perfringens
  MIC50: 1 µg/mL (≈ 5.84 µM)
  MIC90: 1 µg/mL (≈ 5.84 µM)
[10]
  MIC50: 0.125 µg/mL (≈ 0.73 µM)
  MIC90: 0.25 µg/mL (≈ 1.46 µM)
[11]
  Activity: 0%
Bacteroides ovatus [12]
  Activity: 0%
Finegoldia magna [13]
  MIC50: 0.5 µg/mL (≈ 2.92 µM)
  MIC90: 1 µg/mL (≈ 5.84 µM)
Phocaeicola vulgatus [14]
  MIC50: 0.5 µg/mL (≈ 2.92 µM)
  MIC90: 1 µg/mL (≈ 5.84 µM)
Bacteroides uniformis [15]
  Activity: 0%
Bacteroides fragilis [16]
  MIC50: 0.5 µg/mL (≈ 2.92 µM)
  MIC90: 1 µg/mL (≈ 5.84 µM)
Bacteroides uniformis [17]
  MIC50: 0.5 µg/mL (≈ 2.92 µM)
  MIC90: 1 µg/mL (≈ 5.84 µM)
Anaerococcus prevotii [18]
  MIC50: 0.5 µg/mL (≈ 2.92 µM)
  MIC90: 1 µg/mL (≈ 5.84 µM)
Anaerococcus tetradius [19]
  MIC50: 0.5 µg/mL (≈ 2.92 µM)
  MIC90: 1 µg/mL (≈ 5.84 µM)
[20]
  Activity: 0%
[21]
  Activity: 0%
Anaerococcus prevotii [22]
  Activity: 0%
[23]
  MIC50: 0.5 µg/mL (≈ 2.92 µM)
  MIC90: 1 µg/mL (≈ 5.84 µM)
Parabacteroides merdae
  MIC50: 0.5 µg/mL (≈ 2.92 µM)
  MIC90: 1 µg/mL (≈ 5.84 µM)
Prevotella bivia
  Activity: 0%
[24]
  MIC50: 0.5 µg/mL (≈ 2.92 µM)
  MIC90: 1 µg/mL (≈ 5.84 µM)
Cutibacterium acnes
  MIC50: > 32 µg/mL
  MIC90: > 32 µg/mL
Finegoldia magna [25]
  Activity: 0%
[26]
  MIC50: 0.125 µg/mL (≈ 0.73 µM)
  MIC90: 0.25 µg/mL (≈ 1.46 µM)
[27]
  MIC50: 0.25 µg/mL (≈ 1.46 µM)
  MIC90: 1 µg/mL (≈ 5.84 µM)
[28]
  Activity: 0%
Porphyromonas somerae [29]
  MIC50: 0.05 µg/mL (≈ 0.292 µM)
  MIC90: 0.25 µg/mL (≈ 1.46 µM)
Clostridium cadaveris
  MIC50: 0.125 µg/mL (≈ 0.73 µM)
  MIC90: 0.25 µg/mL (≈ 1.46 µM)
Parvimonas micra [30]
  MIC50: 0.25 µg/mL (≈ 1.46 µM)
  MIC90: 1 µg/mL (≈ 5.84 µM)
Parvimonas micra [31]
  Activity: 0%
[Clostridium] innocuum [32]
  MIC50: 0.125 µg/mL (≈ 0.73 µM)
  MIC90: 0.25 µg/mL (≈ 1.46 µM)
